Test results taken from ChEMBL document CHEMBL3997837, “Potent covalent inhibitors of bacterial urease identified by activity-reactivity profiling” (Bioorg Med Chem Lett, 2017).
Where a name gives a salt, the structure may show the parent alone. Activity calls are given as the source filed them. The calls are words filed in the database; no cut-off is given here.

Legend:
[1] = Inhibition of Sporosarcina pasteurii CCM 2056 urease assessed as reduction in ammonia production by measuring initial state enzyme-inhibitor complex using urea as substrate measured for 120 mins by phenol-hypochlorite method
Sporosarcina pasteurii [2] = assay: Reversible inhibition of Sporosarcina pasteurii CCM 2056 urease assessed as reduction in ammonia production by measuring recovery of enzyme activity at 10 times IC50 preincubated for 60 mins followed by 100-fold dilution in to PBS containing urea as substrate by Berthelot colorimetric assay relative to control; design: Activity: scale not given: the % may be the effect or the level left
Sporosarcina pasteurii [3] = assay: Competitive inhibition of Sporosarcina pasteurii CCM 2056 urease assessed as reduction in ammonia production preincubated with enzyme followed by addition of varying levels of urea as substrate measured for 120 mins by Lineweaver-Burk plot analysis
Sporosarcina pasteurii [4] = assay: Time-dependent Sporosarcina pasteurii CCM 2056 urease assessed as reduction in ammonia production using urea as substrate by phenol-hypochlorite method
[5] = Inhibition of Sporosarcina pasteurii CCM 2056 urease assessed as reduction in ammonia production by measuring steady state enzyme-inhibitor complex using urea as substrate measured for 120 mins by phenol-hypochlorite method
[6] = Inhibition of Sporosarcina pasteurii CCM 2056 urease assessed as reduction in ammonia production using urea as substrate measured for 120 mins by phenol-hypochlorite method
BALB/3T3 = assay: Cytotoxicity against mouse BALB/3T3 cells assessed as reduction in cell proliferation after 72 hrs by SRB assay; format: cell-based; details: balb/3t3, 72 h
Summary of the method: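 Mouse BALB/3T3 fibroblasts were scored by SRB assay, with cytotoxicity given as LC50 values.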

[7] = Glutathione reactivity in pH 7.4 PBS measured after 6 to 36 hrs in presence of 1.375 mmol GSH by DTNB reagent based spectrophotometric method
Summary of the method: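 Glutathione served as a model reactive-thiol compound. Unreacted GSH was quantified spectrophotometrically by a modified Ellman method, and reaction progress was followed over time up to 36 h.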

[8] = Glutathione reactivity up to 15 mins in presence of 10 mM GSH by 1H NMR analysis
[9] = Inhibition of Proteus mirabilis 543 urease at pH 5.5 assessed as reduction in ammonia production using urea as substrate measured after 15 mins by NaOH-hypochlorite method
Summary of the method: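 Intact Proteus mirabilis cells were tested at pH 5.5, matching physiological urine, with 5 mM urea. Inhibitors were added without preincubation, and IC50 was determined.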

[10] = Inhibition of Proteus mirabilis 543 urease at pH 5.5 assessed as reduction in ammonia production using urea as substrate preincubated for 120 mins followed by substrate addition measured after 15 mins by NaOH-hypochlorite method
Summary of the method: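 Intact Proteus mirabilis cells were preincubated with inhibitors in PBS for 2 h, then tested at pH 5.5, matching urine acidity, with 5 mM urea. IC50 was determined.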

[11] = Cytotoxicity against mouse BALB/3T3 cells assessed as inhibition of cell proliferation at 100 uM after 72 hrs by SRB assay relative to control; format: cell-based
Summary of the method: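 Mouse BALB/3T3 cells were tested by SRB assay at a single concentration of 100, with the result given as percent inhibition of proliferation.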

Proteus mirabilis = assay: Inhibition of Proteus mirabilis 543 urease at pH 5.5 assessed as reduction in ammonia production using urea as substrate followed by substrate addition by NaOH-hypochlorite method; details: TDE = time-dependent effect

Ki ([1]; read-out: Ki) [µM] | Activity (Sporosarcina pasteurii [2]) [%] | mode of inhibition (Sporosarcina pasteurii [3]) | TDI (Sporosarcina pasteurii [4]) | Ki ([5]; read-out: Ki) [µM] | Ki ([6]; read-out: Ki) [µM] | SMILES | also measured
847 | 45.1 | Active | Active | 66.7 | 53.7 | CCCCOC(=O)/C=C/C(=O)OCCCC | 
907 | 46 | Active | Active | 59.2 | 64.2 | CCC(C)OC(=O)/C=C/C(=O)OC(C)CC (configuration not stated) | 
804 | 41.5 | Active | Active | 50.5 | 46 | C#CC(=O)OC | 
162 | 29.1 | Active | Active | 2.27 | 2.52 | C=C=CC(=O)OCC | 
 |  |  |  |  |  | C=C=CC(=O)NCc1ccccc1 | Ki [1]: Not Active; inhibition (Sporosarcina pasteurii [2]): inactive; Ki [5]: Not Active; Ki [6]: Not Active
814 | 44.7 | Active | Active | 47.1 | 52.3 | CCOC(=O)C#Cc1ccccc1 | 
729 | 40.9 | Active | Active | 43.5 | 44.4 | C#CC(=O)O [PROPIOLIC ACID] | 
 | 31.5 | Active | Active |  | 5.21 | COC(=O)/C=C(\CC(=O)OC)C(=O)OC | 
 | 29.1 |  |  |  | 3.3 | CC(=O)NO [ACETOHYDROXAMIC ACID] | IC50 ([9]; read-out: IC50): 169 µM; IC50 ([10]; read-out: IC50): 91.4 µM
0.852 | 8.8 | Active | Active | 0.00744 | 0.0102 | CCOC(=O)C#CC(=O)OCC | 
 |  |  |  |  |  | COC(=O)/C=C\C(=O)OC [DIMETHYL MALEATE] | Ki [1]: Not Active; inhibition (Sporosarcina pasteurii [2]): inactive; Ki [5]: Not Active; Ki [6]: Not Active
189 | 38.1 | Active | Active | 19.5 | 17.8 | O=C(O)/C=C/C1=CC(=O)CCC1 | 
678 | 41.2 | Active | Active | 38.6 | 42.4 | CC(C)OC(=O)/C=C/C(=O)OC(C)C | 
 |  |  |  |  |  | O=C(O)/C=C\C(=O)O [MALEIC ACID] | Ki [1]: Not Active; inhibition (Sporosarcina pasteurii [2]): inactive; Ki [5]: Not Active; Ki [6]: Not Active
 |  |  |  |  |  | CCOC(=O)/C=C/c1ccc(C)cc1 | Ki [1]: Not Active; inhibition (Sporosarcina pasteurii [2]): inactive; Ki [5]: Not Active; Ki [6]: Not Active
1130 | 47.4 | Active | Active | 97.5 | 109 | CC#CC(=O)O | 
32.8 | 8.9 | Active | Active | 0.113 | 0.0928 | CCOC(=O)/C=C/C(=O)C(=O)OCC | 

Ki ([1]; read-out: Ki) [µM] | Activity (Sporosarcina pasteurii [2]) [%] | mode of inhibition (Sporosarcina pasteurii [3]) | TDI (Sporosarcina pasteurii [4]) | Ki ([5]; read-out: Ki) [µM] | Ki ([6]; read-out: Ki) [µM] | SMILES | also measured
22.8 | 27.2 | Active | Active | 0.267 | 0.766 | O=C1C=CCCC1 | inhibition at 72 h, 100 µM [11]: 29.8%; K [7]: 0.37 M⁻¹ s⁻¹; log K [7]: 1.35
633 | 39.9 | Active | Active | 32.2 | 34.2 | Cc1ccc(/C=C/C(=O)O)cc1 | 
16.7 | 16.7 | Active | Active | 0.316 | 0.285 | COC(=O)/C=C/C1=CC(=O)CC1 | inhibition at 72 h, 100 µM [11]: 35.2%; K [7]: 0.166 M⁻¹ s⁻¹; log K [7]: 0.998
 |  | Active |  |  |  | CCOC(=O)/C=C/c1ccc([N+](=O)[O-])cc1 | Ki [1]: Not Active; inhibition (Sporosarcina pasteurii [2]): inactive; Ki [5]: Not Active; Ki [6]: Not Active
888 | 45.6 | Active | Active | 59.1 | 52.4 | CCOC(=O)/C=C/C(=O)O [ETHYL FUMARATE] | 
1270 | 47.3 | Active | Active | 117 | 126 | CC#CC(=O)OCC | 
205 | 38.8 | Active | Active | 21.3 | 21.2 | CC(=O)/C=C/C1=CC(=O)CCC1 | 
584 | 39.2 | Active | Active | 40.3 | 37.1 | O=C(O)C#Cc1ccccc1 | 
55.1 | 27.2 | Active | Active | 0.931 | 0.784 | N#C/C=C/C1=CC(=O)CCC1 | 
 |  |  |  |  |  | CCOC(=O)/C=C/c1ccccc1 [ETHYL CINNAMATE] | Ki [1]: Not Active; inhibition at 72 h, 100 µM [11]: 29.1%; IC50 [9]: Not Active; inhibition (Proteus mirabilis): Tde; inhibition (Sporosarcina pasteurii [2]): inactive; Ki [5]: Not Active; Ki [6]: Not Active; K [7]: 1.21e-05 M⁻¹ s⁻¹; log K [7]: -3.14; IC50 [10]: Not Active
21.7 | 34.3 | Active | Active | 12 | 11.1 | CCOC(=O)/C=C/C(=O)OCC | 
26.8 | 21.5 | Active | Active | 0.493 | 0.592 | O=C1C=C(/C=C/C(=O)c2ccccc2)CCC1 | 
46.5 | 23.6 | Active | Active | 0.766 | 0.694 | COC(=O)/C=C/C1=CC(=O)CCC1 | K [7]: 0.0703 M⁻¹ s⁻¹; log K [7]: 0.63
323 | 35.8 | Active | Active | 15.7 | 11.9 | O=C(O)/C=C/c1ccc([N+](=O)[O-])cc1 | 
77.1 | 32.7 | Active | Active | 6.64 | 6.36 | Cc1ccc(C(=O)/C=C/C(=O)O)cc1 | inhibition at 72 h, 100 µM [11]: 31.3%; K [7]: 0.333 M⁻¹ s⁻¹; log K [7]: 1.3
425 | 39.3 | Active | Active | 25.7 | 22.1 | CCOC(=O)/C=C/C(=O)OC(C)(C)C | 

SMILES | Ki ([1]; read-out: Ki) [µM] | Activity (Sporosarcina pasteurii [2]) [%] | mode of inhibition (Sporosarcina pasteurii [3]) | TDI (Sporosarcina pasteurii [4]) | Ki ([5]; read-out: Ki) [µM] | Ki ([6]; read-out: Ki) [µM] | also measured
COC(=O)/C=C/C(=O)OC [DIMETHYL FUMARATE] | 311 | 36.8 | Active | Active | 21.7 | 21.3 | LC50 (BALB/3T3): 39.7 µM; K [7]: 2.62 M⁻¹ s⁻¹; log K [7]: 2.2; Drug metabolism [8]: Metabolite detected
O=C(O)/C=C(\CC(=O)O)C(=O)O [ACONITIC ACID] |  | 33.8 | Active | Active |  | 6.13 | 
CCOC(=O)/C=C/C(=O)c1ccccc1 | 29.2 | 30.2 | Active | Active | 1.21 | 3.96 | LC50 (BALB/3T3): 24.5 µM; K [7]: 2.18 M⁻¹ s⁻¹; log K [7]: 2.12
COC(=O)C#CC(=O)OC | 0.973 | 9.2 | Active | Active | 0.0124 | 0.00977 | LC50 (BALB/3T3): 29.8 µM; K [7]: 6.47 M⁻¹ s⁻¹; log K [7]: 2.59; Drug metabolism [8]: Metabolite detected
O=C1C=CCC1 | 11.2 | 15.3 | Active | Active | 0.232 | 0.291 | LC50 (BALB/3T3): 86.5 µM; K [7]: 0.487 M⁻¹ s⁻¹; log K [7]: 1.5
